Test results published in ChEMBL document CHEMBL1152480, “Synthesis of novel carbazole based macrocyclic amides as potential antimicrobial agents” (2009).
≈ marks a conversion by molar mass, not a printed value.

Key:
Curvularia lunata = test: Antifungal activity against Curvularia lunata after 3 days by well diffusion assay; type: functional; conditions: for MIC: 72 h
Procedure, shortened: (§1)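 Fungi maintained on potato dextrose agar (potato 200 g/l, dextrose 20 g/l; pH 6.5) at room temperature (28 ± 2 °C). Well diffusion assay against DMSO control; MIC read as lowest concentration causing prominent inhibition of fungal growth after 3 days incubation at 37 °C.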

Macrophomina phaseolina = test: Antifungal activity against Macrophomina phaseolina after 3 days by well diffusion assay; type: functional; conditions: for MIC: 72 h; procedure, shortened: as §1
Rhizoctonia solani = test: Antifungal activity against Rhizoctonia solani after 3 days by well diffusion assay; type: functional; conditions: for MIC: 72 h; procedure, shortened: as §1
Alternaria alternata = test: Antifungal activity against Alternaria alternata after 3 days by well diffusion assay; type: functional; conditions: for MIC: 72 h; procedure, shortened: as §1
[1] = system: Salmonella enterica subsp. enterica; test: Antibacterial activity against Salmonella typhi after 24 hrs by well diffusion assay; type: functional, Salmonella enterica subsp. enterica serovar Typhi; conditions: for Activity: Salmonella enterica subsp. enterica serovar Typhi
Procedure, shortened: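 S. typhi kept on nutrient agar (beef extract, yeast extract, peptone, NaCl, agar; pH 7.2) at 28 ± 2 °C. Agar well diffusion with DMSO as control and tetracycline as reference. MIC taken as the lowest concentration giving prominent inhibition of bacterial growth after 24 h at 37 °C.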

Staphylococcus aureus = test: Antibacterial activity against Staphylococcus aureus after 24 hrs by well diffusion assay; type: functional
Procedure, shortened: (§2)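 Bacteria kept on nutrient agar (beef extract, yeast extract, peptone, NaCl; pH 7.2) at room temperature (28 ± 2 °C). Compounds tested by well diffusion against DMSO control, tetracycline reference. MIC taken as lowest concentration giving prominent inhibition of bacterial growth after 24 h at 37 °C.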

Proteus vulgaris = test: Antibacterial activity against Proteus vulgaris after 24 hrs by well diffusion assay; type: functional; procedure, shortened: as §2
Proteus mirabilis = test: Antibacterial activity against Proteus mirabilis after 24 hrs by well diffusion assay; type: functional; procedure, shortened: as §2

Compound	MIC (Curvularia lunata) [µg/mL]	MIC (Macrophomina phaseolina) [µg/mL]	MIC (Rhizoctonia solani) [µg/mL]	MIC (Alternaria alternata) [µg/mL]	MIC [1] [µg/mL]	Activity [1]	Activity (Curvularia lunata)	Activity (Macrophomina phaseolina)	Activity (Staphylococcus aureus)	MIC (Staphylococcus aureus) [µg/mL]	Activity (Proteus vulgaris)	MIC (Proteus vulgaris) [µg/mL]	Activity (Rhizoctonia solani)	Activity (Alternaria alternata)	Activity (Proteus mirabilis)	MIC (Proteus mirabilis) [µg/mL]
COC(=O)Nc1nc2ccccc2[nH]1 [CARBENDAZIM]	15 (≈ 78.5 µM)	18 (≈ 94.1 µM)	25 (≈ 131 µM)	12 (≈ 62.8 µM)	–	–	–	–	–	–	–	–	–	–	–	–
CCn1c2ccc3cc2c2cc(ccc21)CSc1ccccc1NC(=O)c1ccc(cc1)OCc1ccccc1COc1ccc(cc1)C(=O)Nc1ccccc1SC3	20 (≈ 24.6 µM)	50 (≈ 61.6 µM)	40 (≈ 49.3 µM)	15 (≈ 18.5 µM)	20 (≈ 24.6 µM)	Dose-dependent effect	Dose-dependent effect	Dose-dependent effect	Dose-dependent effect	30 (≈ 36.9 µM)	Dose-dependent effect	40 (≈ 49.3 µM)	Dose-dependent effect	Dose-dependent effect	Dose-dependent effect	10 (≈ 12.3 µM)
CCn1c2ccc3cc2c2cc(ccc21)CSc1ccccc1NC(=O)COc1ccc2ccccc2c1-c1c(ccc2ccccc12)OCC(=O)Nc1ccccc1SC3	10 (≈ 12 µM)	15 (≈ 17.9 µM)	20 (≈ 23.9 µM)	10 (≈ 12 µM)	10 (≈ 12 µM)	Dose-dependent effect	Dose-dependent effect	Dose-dependent effect	Dose-dependent effect	10 (≈ 12 µM)	Dose-dependent effect	5 (≈ 5.98 µM)	Dose-dependent effect	Dose-dependent effect	Dose-dependent effect	5 (≈ 5.98 µM)
CCn1c2ccc3cc2c2cc(ccc21)CSc1ccccc1NC(=O)c1ccccc1-c1ccccc1C(=O)Nc1ccccc1SC3	20 (≈ 29.6 µM)	15 (≈ 22.2 µM)	20 (≈ 29.6 µM)	25 (≈ 37 µM)	60 (≈ 88.8 µM)	Dose-dependent effect	Dose-dependent effect	Dose-dependent effect	Dose-dependent effect	70 (≈ 104 µM)	Dose-dependent effect	40 (≈ 59.2 µM)	Dose-dependent effect	Dose-dependent effect	Dose-dependent effect	40 (≈ 59.2 µM)
CCn1c2ccc3cc2c2cc(ccc21)CSc1ccccc1NC(=O)c1cccc(n1)C(=O)Nc1ccccc1SC3	15 (≈ 25 µM)	10 (≈ 16.6 µM)	20 (≈ 33.3 µM)	15 (≈ 25 µM)	30 (≈ 49.9 µM)	Dose-dependent effect	Dose-dependent effect	Dose-dependent effect	Dose-dependent effect	10 (≈ 16.6 µM)	Dose-dependent effect	30 (≈ 49.9 µM)	Dose-dependent effect	Dose-dependent effect	Dose-dependent effect	5 (≈ 8.32 µM)
CCn1c2ccc3cc2c2cc(ccc21)CSc1ccccc1NC(=O)c1cccc(c1)C(=O)Nc1ccccc1SC3	20 (≈ 33.3 µM)	30 (≈ 50 µM)	30 (≈ 50 µM)	15 (≈ 25 µM)	50 (≈ 83.4 µM)	Dose-dependent effect	Dose-dependent effect	Dose-dependent effect	Dose-dependent effect	20 (≈ 33.3 µM)	Dose-dependent effect	60 (≈ 100 µM)	Dose-dependent effect	Dose-dependent effect	Dose-dependent effect	50 (≈ 83.4 µM)
CN(C)[C@@H]1C(O)=C(C(N)=O)C(=O)[C@@]2(O)C(O)=C3C(=O)c4c(O)cccc4[C@@](C)(O)[C@H]3C[C@@H]12 [TETRACYCLINE]	–	–	–	–	15 (≈ 33.8 µM)	–	–	–	–	20 (≈ 45 µM)	–	35 (≈ 78.8 µM)	–	–	–	20 (≈ 45 µM)
CCn1c2ccc3cc2c2cc(ccc21)CSc1ccccc1NC(=O)COc1cccc(c1)OCC(=O)Nc1ccccc1SC3	35 (≈ 53 µM)	45 (≈ 68.2 µM)	50 (≈ 75.8 µM)	25 (≈ 37.9 µM)	30 (≈ 45.5 µM)	Dose-dependent effect	Dose-dependent effect	Dose-dependent effect	Dose-dependent effect	40 (≈ 60.6 µM)	Dose-dependent effect	60 (≈ 90.9 µM)	Dose-dependent effect	Dose-dependent effect	Dose-dependent effect	20 (≈ 30.3 µM)
